Structures can show the parent of a compound that is named as a salt. Values belong to the compound of their own block, whether it stands above or below them.
Tests used:
C. parvum [1] = test: Initial screen of gut metabolites on C. parvum growth in HCT-8 cells; format: cell-based, Cryptosporidium parvum; settings: 24 hpi, metabolite at 1 mM (0.1 mM for bile acids/salts)
Procedure, shortened: (§1)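 Confluent HCT-8 cells (1.5 × 10^5/well, grown ~24 h) were infected with 5 × 10^5 bleached oocysts together with a single metabolite diluted in culture medium (1 mM or 0.1 mM) for 24 h. Parasite and host cell numbers are given as ratios to PBS control wells on the same plate. Each metabolite was run in triplicate across six separate experiments.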

C. parvum [2] = test: C. parvum growth assay in HCT-8 cells; format: cell-based, Cryptosporidium parvum; settings: for EC50: HCT-8, 24 h; for Cp infection, treatment started 4 hpi: 4 – 24 hpi; for Cp growth, treatment 0 – 4 hpi only: first four hours of infection only
AhR = settings: cited from earlier work
C. parvum [3] = settings: dietary supplementation, malnourished neonatal mice; cited from earlier work
HCT-8 cells [4] = test: Host nuclei in growth assay with mitochondrial inhibitors; format: cell-based, human; settings: for host cell toxicity at Cp-inhibitory levels: HCT-8, 24 h, at EC50 levels
Procedure, shortened: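 Confluent HCT-8 cells (1.5 × 10^5/well) were infected with 1 × 10^5 bleached oocysts and exposed ~24 h to test compounds, serially diluted 1:2 from 40 μM (final, 1% DMSO). Cells were fixed in 4% formaldehyde, permeabilized/blocked in 0.1% Triton-X/1% BSA, Hoechst-stained and counted, with values relative to the 1% DMSO control mean. Four replicates (2 technical × 2 experiments).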

HCT-8 cells [5] = test: Host cell numbers in the initial metabolite screen; format: cell-based, human; settings: metabolite at 1 mM, 24 h
Procedure, shortened: as §1

C. parvum [6] = settings: neonatal mice, only when gut microflora present; cited from earlier work
C. parvum [7] = test: C. parvum growth assay in HCT-8 AhR KO cell lines; format: cell-based, Cryptosporidium parvum; settings: HCT-8 AhR KO cells, 24 h, indole 1 mM, 4HI 1 mM
C. parvum [8] = test: Metabolite treatment of C. parvum-infected GKO mice; format: in vivo, mouse
Cp mitosome = test: Mitotracker CMXRos staining of C. parvum mitosome; format: cell-based, Cryptosporidium parvum; settings: 2 x EC90 indole 1.76 mM, 7CNI 1 mM, CCCP 10 μM; 2 h or 24 h
Procedure, shortened: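 HCT-8 cells on coverslips were infected with 5 × 10^5 oocysts, washed twice with DPBS, and exposed in 1% DMSO medium either 22–24 hpi (2 h) or continuously to 24 hpi. MitoTracker Red CMXRos (50 nM final) was added 45 min before fixation at 24 hpi. Staining used 1E12 with Alexa Fluor 488 secondary plus Hoechst. Four replicates (2 technical × 2 experiments).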

HCT-8 cells [9] = test: Seahorse metabolic assays; format: cell-based, human; settings: 18 h
C. parvum [10] = test: Antibody and EdU labeling of C. parvum life cycle stages in HCT-8 cells; format: cell-based, Cryptosporidium parvum; settings: EC90 concentrations; for life cycle stage progression: first 24 hpi, EdU pulses
C. parvum [11] = test: Air-liquid interface; format: cell-based, Cryptosporidium parvum; settings: for time after washout to significant recovery in Cp growth: treated 48 h at EC50 concentration; for EC50 / EC90: Cryptosporidium parvum; for EC50: read-out: EC50 for Cp in ALI cultures; for EC90: read-out: EC90 for Cp in ALI cultures
Procedure, shortened: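 ALI transwells were coated with 10% Matrigel and seeded with irradiated mouse 3T3 fibroblasts (8 × 10^4/transwell). Top medium was removed after 7 days, and 5 × 10^4 oocysts were added on top 3 days later. After ~4 h the tops were washed twice with DPBS and day-0 wells scraped. Test compound at three levels or 1% DMSO went in the bottom medium for ~48 h, then transwells moved to normal medium. Parasite genome eq. by DNA extraction, normalized to DMSO at each time point; six replicates (3 technical × 2 experiments).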

[12] = test system: AhR target genes AhRR and CYP1A1; settings: HCT-8 AhR KO 1 and KO 2, VAF347 500 nM, 24 h
[13] = Cryptosporidium parvum, read-out: Cp EC50
[14] = indole 0.5-2 mM, 7CNI 0.25-1 mM
[15] = Cryptosporidium parvum, HCT-8, read-out: EC90 for Cp, HCT-8 cells

EC50 (C. parvum [2]; [13]): 1260 µM
Compound: Oc1cccc2[nH]ccc12 [4-hydroxyindole]
effect on Cp growth (Cp numbers relative to PBS control) (C. parvum [1]): significantly inhibited

Compound: Cc1ccc2cc[nH]c2c1 [6-methylindole]
AhR signaling in vitro (AhR): activate AhR signaling

EC50 (C. parvum [2]; [13]): 213 µM
Fold selectivity (host EC50 divided by Cp EC50) (C. parvum [2]; HCT-8 cells): 44.6 fold
Compound: Cc1ncc(CO)c(C=O)c1O [pyridoxal hydrochloride]
effect on Cp growth (Cp numbers relative to PBS control) (C. parvum [1]): significantly inhibited

Compound: N=C(N)NCCC[C@H](N)C(=O)O [arginine]
severity of C. parvum infection (C. parvum [3]): decrease severity of C. parvum infection

Compound: CC[C@H]1/C=C/C=C/C[C@@H](C)[C@H](O)[C@@](C)(O)C(=O)[C@@H](C)[C@H](O)[C@@H](C)C(=O)[C@@H](C)[C@H](O)[C@@H](C)/C=C/C(=O)O[C@@H]2[C@H](C)[C@H](CC1)O[C@]1(CC[C@H](C)[C@H](C[C@@H](C)O)O1)[C@H]2C [oligomycin, reference compound]
host cell toxicity at Cp-inhibitory levels (HCT-8 cells [4]): not due to host cell toxicity
EC50 (C. parvum [2]; Cryptosporidium parvum, read-out: Cp EC50, OxPhos inhibitors): 20.6 µM

Compound: C[C@H](CCC(=O)O)[C@H]1CC[C@H]2[C@@H]3CC[C@@H]4C[C@H](O)CC[C@]4(C)[C@H]3CC[C@]12C [lithocholic acid]
host toxicity in screen (HCT-8 cells [5]): significant host toxicity
effect on Cp growth (Cp numbers relative to PBS control) (C. parvum [1]): significantly inhibited

Compound: poly(I:C)
C. parvum load (C. parvum [6]): reduced C. parvum load

Compound: c1ccc2[nH]ccc2c1 [indole]
Cp sensitivity in AhR KO cells (C. parvum [7]): remained sensitive
median survival time (C. parvum [8]; 50 mg/kg BID 7 days, vehicle 11 dpi): 17 dpi
Cp oocysts shed in feces (C. parvum [8]; 50 mg/kg oral gavage twice daily 7 days, by 5 dpi): no effect
Mitotracker staining of Cp mitosomes (Cp mitosome): significantly decreased Mitotracker staining
basal and stressed respiratory rate in HCT-8 WT and AhR KO cells (HCT-8 cells [9]; indole 0.5, 1, 2 mM, stressed = after FCCP and oligomycin): significantly impaired in a dose-dependent manner
basal and maximal levels of mitochondrial respiration (OCR) (HCT-8 cells [9]; indole 0.5, 1, 2 mM, 7CNI 0.25, 0.5, 1 mM, dose-dependent): significantly reduced
ATP production rate by glycolysis (HCT-8 cells [9]; [14]): remained similar
ATP production rate by the mitochondria (HCT-8 cells [9]; [14]): significant reduction
spare respiratory capacity (HCT-8 cells [9]; [14]): diminished
total ATP production rate (HCT-8 cells [9]; [14]): lower total ATP production rate
morphology of mature merozoites (1E12 labeling) (C. parvum [10]; 22 h): did not observe any obvious morphological defects
time until which total number of Cp did not significantly differ from DMSO (C. parvum [10]; HCT-8, start of second round of merogony): ~ 16 hpi
life cycle stage progression (C. parvum [10]): delayed progression through sequential life cycle stages
Cp growth recovery after washout, 2 x EC90 (C. parvum [11]; ALI, treated 48 h at 2 x EC90 concentration): no recovery
time after washout to significant recovery in Cp growth (C. parvum [11]; ALI): 2 days
Cp growth recovery after washout, EC90 (C. parvum [11]; ALI, treated 48 h at EC90 concentration): Some growth recovery (though not significant)
EC50 (C. parvum [11]): 577 µM
EC90 (C. parvum [11]): 1890 µM
EC50 (C. parvum [2]; [13]): 411 µM
EC90 (C. parvum [2]; [15]): 880 µM
Cp infection, treatment started 4 hpi (C. parvum [2]; EC90 concentrations): significantly inhibited Cp infection
Cp growth, treatment 0 – 4 hpi only (C. parvum [2]; EC90 concentrations): neither indole nor 7CNI inhibited Cp growth
Cp infection after pre-treatment of host cells (C. parvum [2]; EC90 concentrations, host cells pre-treated 20 h before infection): did not affect subsequent Cp infection
EC90 (C. parvum [2]; read-out: EC90 for Cp, HCT-8 cells): 877 µM

Compound: propionic
effect on Cp growth (Cp numbers relative to PBS control) (C. parvum [1]): impair growth

Compound: Cc1cccc2[nH]ccc12 [4-methylindole]
AhR signaling in vitro (AhR): activate AhR signaling

Compound: CCCCC[C@H](O)/C=C/[C@H]1[C@H](O)CC(=O)[C@@H]1C/C=C\CCCC(=O)O [prostaglandin E2]
host toxicity in screen (HCT-8 cells [5]): significant host toxicity

Compound: N#Cc1cccc2cc[nH]c12 [7-cyanoindole]
survival rate (C. parvum [8]; 50 mg/kg BID 7 days): did not significantly increase survival rate
mean Cp oocysts per mg feces by 9 dpi (C. parvum [8]; 50 mg/kg BID 7 days, after end of treatment): rebounded
body weight vs vehicle- or indole-treated mice (C. parvum [8]; 50 mg/kg BID, 5 and 7 dpi): weighed significantly more
life cycle stage progression (C. parvum [10]): delayed progression through sequential life cycle stages
time after washout to significant recovery in Cp growth (C. parvum [11]; ALI): 4 days
EC50 (C. parvum [11]): 379 µM
EC90 (C. parvum [11]): 688 µM
EC90 (C. parvum [2]; [15]): 500 µM
Cp infection, treatment started 4 hpi (C. parvum [2]; EC90 concentrations): significantly inhibited Cp infection
Cp growth, treatment 0 – 4 hpi only (C. parvum [2]; EC90 concentrations): neither indole nor 7CNI inhibited Cp growth

Compound: O=C(O)Cc1c[nH]c2ccc(O)cc12 [5-hydroxyindole-3-acetic acid]
effect on Cp growth (Cp numbers relative to PBS control) (C. parvum [1]): no effect

Compound: C[C@H](CCC(=O)O)[C@H]1CC[C@H]2[C@@H]3CC[C@@H]4C[C@H](O)CC[C@]4(C)[C@H]3C[C@H](O)[C@]12C [deoxycholate, sodium deoxycholate]
effect on Cp growth (Cp numbers relative to PBS control) (C. parvum [1]): significantly inhibited

Compound: FC(F)(F)c1ccc(Nc2nccc(-c3cccc(Cl)c3)n2)cc1 [VAF347]
CYP1A1 gene expression in AhR KO lines [12]: lost the ability to upregulate CYP1A1 gene expression

Compound: N#CC(C#N)=NNc1cccc(Cl)c1 [CCCP, carbonyl cyanide m-chlorophenyl hydrazone]
Mitotracker staining of Cp mitosomes (Cp mitosome): decreases Mitotracker staining
host toxicity at high concentration (HCT-8 cells [4]; HCT-8, 40 μM and 20 μM): observed host toxicity
host cell toxicity at Cp-inhibitory levels (HCT-8 cells [4]): not due to host cell toxicity

Compound: C[C@H](CCC(=O)O)[C@H]1CC[C@H]2[C@@H]3CC[C@@H]4C[C@H](O)CC[C@]4(C)[C@H]3C[C@H](O)[C@]12C [deoxycholic acid]
host toxicity in screen (HCT-8 cells [5]): significant host toxicity

Compound: fumaric
effect on Cp growth (Cp numbers relative to PBS control) (C. parvum [1]): impair growth

Compound: COc1cccc2cc[nH]c12 [7-methoxyindole]
AhR signaling in vitro (AhR): activate AhR signaling

— publication PMC10245909 (bioRxiv, 2023)
